Here are results for 7 compounds from ChEMBL document CHEMBL4732114, “Design and structural optimization of novel 2H-benzo[h]chromene derivatives that target AcrB and reverse bacterial multidrug resistance” (Eur J Med Chem, 2021).

Molecules are shown by their SMILES. In brackets after ≈: the same amount, converted by molar mass. Activity calls are given as the source filed them. The calls are words filed in the database; no cut-off is given here.

The test system of one data set is Escherichia coli. Description: Antibacterial activity against multidrug-resistant Escherichia coli BW25113 harboring AcrB deletion mutant by two-fold broth dilution method. Type of data set: functional. Put shortly:
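Two-fold broth dilution MIC against an isogenic BW25113 strain with AcrB deleted, run alongside the AcrB-expressing parent. The test was done to define sub-inhibitory levels for later checkerboard work.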

Data set [1] in a line: Toxicity in multidrug-resistant Escherichia coli BW25113 assessed as growth inhibition by two-fold broth dilution method.
The nature of data set [2]: Toxicity in multidrug-resistant Escherichia coli BW25113 harboring AcrB deletion mutant assessed as growth inhibition by two-fold broth dilution method. Background: In broth dilution the organism is exposed to a series of concentrations in liquid medium.
Data set [3] has as its target T1, Multidrug efflux pump subunit AcrB (Escherichia coli (strain K12)) (UniProt P31224).
T1 sequence (whole entry): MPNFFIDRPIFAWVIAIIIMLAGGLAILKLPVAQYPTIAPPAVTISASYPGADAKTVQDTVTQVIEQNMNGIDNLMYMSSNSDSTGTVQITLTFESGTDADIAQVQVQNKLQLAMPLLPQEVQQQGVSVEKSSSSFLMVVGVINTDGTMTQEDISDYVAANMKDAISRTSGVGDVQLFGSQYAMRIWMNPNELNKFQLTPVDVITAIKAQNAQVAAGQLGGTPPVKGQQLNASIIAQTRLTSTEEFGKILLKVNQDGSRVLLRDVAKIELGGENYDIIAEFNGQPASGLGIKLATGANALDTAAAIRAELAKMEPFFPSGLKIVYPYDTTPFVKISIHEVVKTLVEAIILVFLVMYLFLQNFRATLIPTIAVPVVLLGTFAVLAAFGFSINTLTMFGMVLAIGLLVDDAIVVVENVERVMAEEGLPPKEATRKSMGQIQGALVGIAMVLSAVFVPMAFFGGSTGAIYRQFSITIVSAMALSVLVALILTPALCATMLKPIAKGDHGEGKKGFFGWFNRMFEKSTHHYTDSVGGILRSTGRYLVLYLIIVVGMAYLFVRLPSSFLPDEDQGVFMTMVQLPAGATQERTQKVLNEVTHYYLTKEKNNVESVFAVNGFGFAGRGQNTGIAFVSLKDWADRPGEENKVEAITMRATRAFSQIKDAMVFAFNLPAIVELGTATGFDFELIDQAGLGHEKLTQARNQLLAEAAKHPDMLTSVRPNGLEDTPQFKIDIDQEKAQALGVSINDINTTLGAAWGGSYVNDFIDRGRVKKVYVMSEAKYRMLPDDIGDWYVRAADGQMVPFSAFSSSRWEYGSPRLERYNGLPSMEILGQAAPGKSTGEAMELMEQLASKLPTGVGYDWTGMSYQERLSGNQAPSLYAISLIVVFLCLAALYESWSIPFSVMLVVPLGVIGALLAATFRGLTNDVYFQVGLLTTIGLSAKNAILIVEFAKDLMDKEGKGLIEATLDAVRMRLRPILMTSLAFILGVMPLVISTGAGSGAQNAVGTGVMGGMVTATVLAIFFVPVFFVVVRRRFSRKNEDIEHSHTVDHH
Description: Inhibition of AcrB in multidrug-resistant Escherichia coli BW25113 assessed as potentiation of chloramphenicol-induced antibacterial activity by measuring chloramphenicol MIC at 8 ug/ml by checkerboard titration method (reference value: 8 ug/ml). To be noted: dose 8.0 µg/ml.

In data set [4] the target is T1, Multidrug efflux pump subunit AcrB (Escherichia coli (strain K12)). Description: Inhibition of AcrB in multidrug-resistant Escherichia coli BW25113 assessed as potentiation of erythromycin-induced antibacterial activity by measuring erythromycin MIC at 32 ug/ml by checkerboard titration method (reference value: 64 ug/ml). Conditions: dose 32.0 µg/ml.
Data set [5] has the same target. Conditions: Escherichia coli BW25113; dose 64.0 µg/ml.
The target is the same in data set [6]. To be noted: Escherichia coli BW25113; dose 16.0 µg/ml.
Data set [7] shares this target. Description: Inhibition of AcrB in multidrug-resistant Escherichia coli BW25113 assessed as potentiation of tetraphenylphosphonium-induced antibacterial activity by measuring tetraphenylphosphonium MIC at 32 ug/ml by checkerboard titration method (reference value: 1024 ug/ml). Conditions: dose 32.0 µg/ml.
For data set [8] the target is unchanged. Description: Inhibition of AcrB in Escherichia coli BW25113 assessed as reduction in glucose-induced nile red efflux at 50 uM preincubated for 15 mins followed by nile red addition and incubated for 3 hrs in shaker in presence of CCCP by fluorimetric analysis. Conditions: time 3.25 hrs. Put shortly:
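Wild-type and AcrB-deleted cells were preloaded with Nile Red, with or without compound. Fluorescence was recorded, and efflux was triggered at 100 s with 0.2% glucose. Traces were compared with the deletion-strain level. Triplicate experiments used different cell batches.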

Data set [9] has as its system Cell membrane. The experiment in a line: Induction of outer membrane permeabilization in wild type Escherichia coli BW25113 assessed as increase in nitrocefin hydrolysis at 128 ug/ml in presence of CCCP by spectroscopic analysis. Conditions: dose 128 µg/ml. A digest of the protocol:
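Intact E. coli were treated with 10 μM CCCP to block nitrocefin efflux, then given compound, nothing, or polymyxin B as permeabilizer control. Nitrocefin was added, and hydrolysis by periplasmic β-lactamase was followed as the rise in absorbance at 490 nm. Duplicate experiments were run on different days.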

Data set [10] has as its target T1, Multidrug efflux pump subunit AcrB (Escherichia coli (strain K12)). The experiment in a line: Inhibition of AcrB in multidrug-resistant Escherichia coli BW25113 assessed as potentiation of levofloxacin-induced antibacterial activity by measuring levofloxacin MIC at 8 ug/ml by checkerboard titration method (reference value: 0.06 ug/ml). Conditions: dose 8.0 µg/ml.

The target is the same in data set [11]. The experiment in a line: Inhibition of AcrB in multidrug-resistant Escherichia coli BW25113 assessed as potentiation of levofloxacin-induced antibacterial activity by measuring levofloxacin MIC at 16 ug/ml by checkerboard titration method (reference value: 0.06 ug/ml). Conditions: dose 16.0 µg/ml.
Data set [12] shares this target. Description: Inhibition of AcrB in multidrug-resistant Escherichia coli BW25113 assessed as potentiation of levofloxacin-induced antibacterial activity by measuring levofloxacin MIC at 32 ug/ml by checkerboard titration method (reference value: 0.06 ug/ml). To be noted: dose 32.0 µg/ml.
The target is the same in data set [13]. Conditions: Escherichia coli BW25113; dose 128.0 µg/ml.
Data set [14] has the same target. Conditions: Escherichia coli BW25113; dose 32.0 µg/ml.
For data set [15] the target is unchanged. The experiment in a line: Inhibition of AcrB in multidrug-resistant Escherichia coli BW25113 assessed as potentiation of erythromycin-induced antibacterial activity by measuring erythromycin MIC at 16 ug/ml by checkerboard titration method (reference value: 64 ug/ml). To be noted: dose 16.0 µg/ml.
For data set [16] the target is unchanged. To be noted: Escherichia coli BW25113; dose 8.0 µg/ml.
The target is the same in data set [17]. Description: Inhibition of AcrB in multidrug-resistant Escherichia coli BW25113 assessed as potentiation of chloramphenicol-induced antibacterial activity by measuring chloramphenicol MIC at 16 ug/ml by checkerboard titration method (reference value: 8 ug/ml). Conditions: dose 16.0 µg/ml.
For data set [18] the target is unchanged. Description: Inhibition of AcrB in multidrug-resistant Escherichia coli BW25113 assessed as potentiation of tetraphenylphosphonium-induced antibacterial activity by measuring tetraphenylphosphonium MIC at 8 ug/ml by checkerboard titration method (reference value: 1024 ug/ml). Conditions: dose 8.0 µg/ml.
Data set [19] has the same target. The experiment in a line: Inhibition of AcrB in multidrug-resistant Escherichia coli BW25113 assessed as potentiation of erythromycin-induced antibacterial activity by measuring erythromycin MIC at 8 ug/ml by checkerboard titration method (reference value: 64 ug/ml). Conditions: dose 8.0 µg/ml.
Data set [20] concerns Cell membrane. The experiment in a line: Induction of inner membrane permeabilization in wild type Escherichia coli BW25113 assessed as perturbation of proton motive force at 32 ug/ml measured after 10 mins in presence of CCCP and glucose by Di0C2(3) probe based fluorescence assay. Conditions: escherichia coli bw25113, 10 min, dose 32 µg/ml. Put shortly:
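Cell suspensions were left untreated or exposed to 8-128 µg/mL compound for 10 min. DiOC₂(3) was then added and fluorescence followed to a plateau. Cells were re-energized with 0.5% glucose, and the rise in fluorescence was read as membrane-potential build-up. CCCP was added last to dissipate the potential.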

The target in data set [21] is T1, Multidrug efflux pump subunit AcrB (Escherichia coli (strain K12)). The experiment in a line: Inhibition of AcrB in multidrug-resistant Escherichia coli BW25113 assessed as potentiation of tetraphenylphosphonium-induced antibacterial activity by measuring tetraphenylphosphonium MIC at 16 ug/ml by checkerboard titration method (reference value: 1024 ug/ml). Conditions: dose 16.0 µg/ml.

Data set [22] shares this target. The experiment in a line: Inhibition of AcrB in multidrug-resistant Escherichia coli BW25113 assessed as potentiation of chloramphenicol-induced antibacterial activity by measuring chloramphenicol MIC at 32 ug/ml by checkerboard titration method (reference value: 8 ug/ml). To be noted: dose 32.0 µg/ml.

For `CC[C@H]1OC(=O)[C@H](C)[C@@H](O[C@H]2C[C@@](C)(OC)[C@@H](O)[C@H](C)O2)[C@H](C)[C@@H](O[C@@H]2O[C@H](C)C[C@H](N(C)C)[C@H]2O)[C@](C)(O)C[C@@H](C)C(=O)[C@H](C)[C@@H](O)[C@]1(C)O` [ERYTHROMYCIN], the MIC in the data set on Escherichia coli was found to be 4 µg/mL (≈ 5.45 µM).

For `CC1CN(C(=O)c2cc3c(OCc4ccc([N+](=O)[O-])cc4)cccc3c3c2CCC(C)(C)O3)CC(C)O1` (centres undefined), the MIC was > 512 µg/mL in [1] and > 128 µg/mL in data set [2].

`C[C@H]1COc2c(N3CCN(C)CC3)c(F)cc3c(=O)c(C(=O)O)cn1c23.C[C@H]1COc2c(N3CCN(C)CC3)c(F)cc3c(=O)c(C(=O)O)cn1c23.O` [LEVOFLOXACIN]: the MIC with Escherichia coli stood at 0.04 µg/mL.

As to `c1ccc([P+](c2ccccc2)(c2ccccc2)c2ccccc2)cc1` [TETRAPHENYLPHOSPHONIUM], in the data set on Escherichia coli, the MIC turned out to be 32 µg/mL.

For the compound `CO[C@H]1/C=C/O[C@@]2(C)Oc3c(C)c(O)c4c(O)c(c(/C=N/N5CCN(C)CC5)c(O)c4c3C2=O)NC(=O)/C(C)=C\C=C\[C@H](C)[C@H](O)[C@@H](C)[C@@H](O)[C@@H](C)[C@H](OC(C)=O)[C@@H]1C` [RIFAMPIN], the MIC in the data set on Escherichia coli was 16 µg/mL (≈ 19.4 µM).

In the case of `CC1(C)CCc2c(-c3nnco3)cc3c(OCc4ccc(F)cc4)cccc3c2O1`, the MIC turned out to be 8 µg/mL in data set [3]; 64 µg/mL (≈ 158 µM) in data set [1]; 32 µg/mL in data set [4]; 16 µg/mL (≈ 39.6 µM) in [5]; 16 µg/mL (≈ 39.6 µM) in [6]; 512 µg/mL in data set [7]. For the same compound, the MIC in data set [10] was found to be 0.06 µg/mL; in [11], 0.06 µg/mL; in data set [12], 0.06 µg/mL; in data set [13], 16 µg/mL (≈ 39.6 µM); in data set [14], 16 µg/mL (≈ 39.6 µM); in data set [15] it was 64 µg/mL. Besides, the MIC in [16] stood at 16 µg/mL (≈ 39.6 µM); in data set [17], 8 µg/mL; in [18], 1020 µg/mL; in data set [19], 64 µg/mL; in [21] it was 512 µg/mL; in [2] it was 64 µg/mL (≈ 158 µM). In data set [22], the MIC amounted to 8 µg/mL. The inhibition entry in data set [8] was “Active”. In addition, the Activity result in the data set with Cell membrane [9] and in the data set with Cell membrane [20] was “Not Active” each time.

Regarding `O=C(N[C@H](CO)[C@H](O)c1ccc([N+](=O)[O-])cc1)C(Cl)Cl` [CHLORAMPHENICOL], the MIC against Escherichia coli amounted to 2 µg/mL (≈ 6.19 µM).
